Series [1] can be described thus: Cmax at steady state in human after 4 days. The series is classed as ADME, organism-based. The settings on record: in vivo. A digest of the protocol: (§1)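 Plasma was sampled predose, at end of infusion, and 1, 3 and 9 h post-infusion on days 1 and 4, plus 24 h post-infusion on day 5. Drug was assayed by validated LC-MS/MS (0.02–10 µg/ml). Noncompartmental analysis; Cmax taken by observation without interpolation, with Tmax; day-4 values treated as steady state.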

Series [2] can be described thus: Tmax in human plasma. The series is classed as ADME, organism-based. A digest of the protocol: as §1
Series [3] concerns Homo sapiens. Description: Effect on glomerular filtration rate in human assessed as creatinine clearance rate in plasma per 1.73 m2 at 800 mg, iv after 4 days relative to baseline. The series is classed as functional.
A short description of series [4]: Clearance in human plasma after 4 days.
The subject of series [5] is Homo sapiens. Description: Effect on renal function in human assessed as blood urea nitrogen concentration at 800 mg, iv after 4 days relative to baseline. The series is classed as functional.
The test system of series [6] is Homo sapiens. Description: Effect on renal function in human assessed as blood urea nitrogen concentration at 800 mg, iv after 11 days relative to baseline. The series is classed as functional.
Series [7] relates to Homo sapiens. Description: Effect on glomerular filtration rate in human assessed as creatinine clearance rate in plasma per 1.73 m2 at 800 mg, iv after 11 days relative to baseline. Format: functional.
The nature of series [8]: Cmax […] in human after 1 day. The series is classed as ADME, organism-based. As to conditions: in vivo. A digest of the protocol:
as §1

For series [9], the system named is Homo sapiens. Description: Effect on renal function in human assessed as serum creatinine concentration at 800 mg, iv after 4 days relative to baseline. The series is classed as functional.
Series [10] relates to Homo sapiens. Description: Effect on renal function in human assessed as creatinine clearance in 24 hrs urine sample at 800 mg, iv after 11 days relative to baseline. The series is classed as functional. A digest of the protocol: (§2)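 Urine was collected over 24 h at baseline (−24 to 0 h), on day 4 (72–96 h) and on day 11 (240–264 h). CLCR = urinary creatinine amount / (SCr × 24 h) × (1.73/BSA), using SCr measured at the start of each collection.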

Series [11] in a line: Protein binding in human plasma. The series is classed as ADME, organism-based. The settings on record: read-out: PPB (converted). A digest of the protocol:
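Plasma ultrafiltrate and matching plasma were sampled on days 1 and 4, predose and 1 and 4 h after infusion start, and assayed by LC-MS/MS (ultrafiltrate range 0.01–5.0 µg/ml). Binding at each time point was calculated from free ultrafiltrate versus total plasma concentration.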

The nature of series [12]: Renal clearance in human urine after 4 days. Format: ADME, organism-based. The settings on record: read-out: CL_renal (converted). In outline: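 Steady-state AUC (AUCss,24) covered 25 h from the start of the day-4 infusion to 24 h after it (linear up/log down rule). CL = dose/AUCss,24. Urine from 0–24 h on day 4 was assayed by LC-MS/MS, and renal clearance = Xu(0–24)/AUCss,24.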

In series [13] the test system is Homo sapiens. Description: Effect on glomerular filtration rate in human assessed as iohexol clearance rate in plasma per 1.73 m2 at 800 mg, iv after 11 days relative to baseline. The series is classed as functional. A digest of the protocol:
(§3)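 GFR was measured as plasma clearance of iohexol. A single 20 ml bolus (300 mg/ml) was given on days 1, 4 and 11, timed to match 1 h after the end of the day-4 infusion. Blood was drawn at 120, 150, 180, 210, 240, 270 and 300 min and assayed by HPLC-UV. CL0 = dose × b/c1, with b and c1 from linear regression. Change from baseline used a noninferiority mixed-effects comparison with 95% CI.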

Series [14] relates to Homo sapiens. Description: Effect on glomerular filtration rate in human assessed as iohexol clearance rate in plasma per 1.73 m2 at 800 mg, iv after 4 days relative to baseline. Format: functional. A digest of the protocol: as §3
Series [15] concerns Homo sapiens. Description: Effect on renal function in human assessed as creatinine clearance in 24 hrs urine sample at 800 mg, iv after 4 days relative to baseline. Format: functional. A digest of the protocol: as §2
Series [16] concerns Homo sapiens. Description: Effect on renal function in human assessed as serum creatinine concentration at 800 mg, iv after 11 days relative to baseline. The series is classed as functional.

Turning to `COc1c(N2CC[C@@H](C3(N)CC3)C2)ccc2c(=O)c(C(=O)O)cn([C@@H]3C[C@@H]3F)c12`, the values for the Cmax in series [1] and in series [8] were 8850 ng/mL and 8210 ng/mL, respectively. Besides, the Tmax in series [2] worked out at 1.25 h. For the same compound, the Activity in the series on Homo sapiens [3] was 95.52 mL/min; with Homo sapiens [5], 0.69; with Homo sapiens [6], -2.06; in the series on Homo sapiens [7], 94.3 mL/min; in the series on Homo sapiens [9], 0.3; in the series with Homo sapiens [10], -3.4. The Activity is -2.44 mL/min in the series on Homo sapiens [13], 1.12 mL/min in the series on Homo sapiens [14], -32.8 with Homo sapiens [15] and 0.09 in the series with Homo sapiens [16]. Also, the clearance in series [4] turned out to be 166 mL/min. Also, the fraction unbound in [11] was 0.35. Further, the CL renal at 96 h in [12] is 43.3 mL/min.

For the origin of these results see ChEMBL document CHEMBL1143829, “Lack of effect of DX-619, a novel des-fluoro(6)-quinolone, on glomerular filtration rate measured by serum clearance of cold iohexol” (Antimicrob Agents Chemother, 2007).
